Data from ChEMBL document CHEMBL5058577, “EUbOPEN Chemogenomics Library 2 (Multiplex)” (2022).

System: Fibroblast
Assay: Multiplex assay against human fibroblast
Type: toxicity, cell-based
Summary of the method: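 At seeding, live cells were stained with Hoechst33342, BioTracker Green Microtubule Cytoskeleton Dye, MitoTracker Red and Annexin V Alexa Fluor 680. After compound addition they were imaged on a CQ1 microscope at 37°C and 5% CO2, and CellPathfinder machine-learning gating sorted them into Hoechst high-intensity objects or normal cells, with normal cells further split into healthy, pyknosed or fragmented nuclei and pyknosed cells into mitotic or apoptotic. Tubulin, mitochondrial-mass and membrane-permeability phenotypes are given as per cents of cells with healthy nuclei.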

[1] = 12 h, 1 µM, compound concentration 1 uM, replicate 1
[2] = 12 h, 1 µM, compound concentration 1 uM, replicate 2
[3] = 12 h, 10 µM, compound concentration 10 uM, replicate 1
[4] = 12 h, 10 µM, compound concentration 10 uM, replicate 2
[5] = 24 h, 1 µM, compound concentration 1 uM, replicate 1
[6] = 24 h, 1 µM, compound concentration 1 uM, replicate 2
[7] = 24 h, 10 µM, compound concentration 10 uM, replicate 1
[8] = 24 h, 10 µM, compound concentration 10 uM, replicate 2
[9] = 48 h, 1 µM, compound concentration 1 uM, replicate 1
[10] = 48 h, 1 µM, compound concentration 1 uM, replicate 2
[11] = 48 h, 10 µM, compound concentration 10 uM, replicate 1
[12] = 48 h, 10 µM, compound concentration 10 uM, replicate 2

O=C(O)CCC/C=C\CC1C(O)CC(O)C1/C=C/C(O)COc1cccc(Cl)c1 (centres undefined) [CLOPROSTENOL]
Population Apoptotic (%) [1]: 41%
Population Fragmented Nuclei (%) [1]: 15%
Population Healthy Nuclei (%) [1]: 68%
Population Hoechst High Intensity Objects (%) [1]: 0%
Population Membrane Permeable-Phenotype (%) [1]: 0%
Population Mitochondria Different-Phenotype (%) [1]: 2%
Population Mitotic Cells (%) [1]: 58%
Population Normal (%) [1]: 100%
Population Pyknosed Nuclei (%) [1]: 15%
Population Tubulin-Different-Phenotype (%) [1]: 22%
Total Cell Count [1]: 153
Population Apoptotic (%) [2]: 20%
Population Fragmented Nuclei (%) [2]: 22%
Population Healthy Nuclei (%) [2]: 52%
Population Hoechst High Intensity Objects (%) [2]: 2%
Population Membrane Permeable-Phenotype (%) [2]: 8%
Population Mitotic Cells (%) [2]: 80%
Population Normal (%) [2]: 97%
Population Pyknosed Nuclei (%) [2]: 25%
Population Tubulin-Different-Phenotype (%) [2]: 52%
Total Cell Count [2]: 141
Population Apoptotic (%) [3]: 38%
Population Fragmented Nuclei (%) [3]: 23%
Population Healthy Nuclei (%) [3]: 58%
Population Hoechst High Intensity Objects (%) [3]: 12%
Population Membrane Permeable-Phenotype (%) [3]: 0%
Population Mitochondria Different-Phenotype (%) [3]: 4%
Population Mitotic Cells (%) [3]: 61%
Population Normal (%) [3]: 87%
Population Pyknosed Nuclei (%) [3]: 18%
Population Tubulin-Different-Phenotype (%) [3]: 31%
Total Cell Count [3]: 212
Population Apoptotic (%) [4]: 23%
Population Healthy Nuclei (%) [4]: 43%
Population Hoechst High Intensity Objects (%) [4]: 4%
Population Membrane Permeable-Phenotype (%) [4]: 11%
Population Mitochondria Different-Phenotype (%) [4]: 9%
Population Mitotic Cells (%) [4]: 76%
Population Normal (%) [4]: 95%
Population Pyknosed Nuclei (%) [4]: 34%
Population Tubulin-Different-Phenotype (%) [4]: 53%
Total Cell Count [4]: 105
Population Apoptotic (%) [5]: 41%
Population Fragmented Nuclei (%) [5]: 19%
Population Healthy Nuclei (%) [5]: 62%
Population Hoechst High Intensity Objects (%) [5]: 0%
Population Membrane Permeable-Phenotype (%) [5]: 1%
Population Mitochondria Different-Phenotype (%) [5]: 3%
Population Mitotic Cells (%) [5]: 58%
Population Normal (%) [5]: 99%
Population Pyknosed Nuclei (%) [5]: 18%
Population Tubulin-Different-Phenotype (%) [5]: 26%
Total Cell Count [5]: 161
Population Apoptotic (%) [6]: 18%
Population Fragmented Nuclei (%) [6]: 27%
Population Healthy Nuclei (%) [6]: 49%
Population Hoechst High Intensity Objects (%) [6]: 3%
Population Membrane Permeable-Phenotype (%) [6]: 7%
Population Mitochondria Different-Phenotype (%) [6]: 5%
Population Mitotic Cells (%) [6]: 81%
Population Normal (%) [6]: 96%
Population Pyknosed Nuclei (%) [6]: 23%
Population Tubulin-Different-Phenotype (%) [6]: 53%
Total Cell Count [6]: 144
Population Apoptotic (%) [7]: 41%
Population Fragmented Nuclei (%) [7]: 24%
Population Healthy Nuclei (%) [7]: 57%
Population Hoechst High Intensity Objects (%) [7]: 12%
Population Membrane Permeable-Phenotype (%) [7]: 2%
Population Mitochondria Different-Phenotype (%) [7]: 3%
Population Mitotic Cells (%) [7]: 58%
Population Normal (%) [7]: 87%
Population Pyknosed Nuclei (%) [7]: 18%
Population Tubulin-Different-Phenotype (%) [7]: 24%
Total Cell Count [7]: 218
Population Apoptotic (%) [8]: 59%
Population Fragmented Nuclei (%) [8]: 28%
Population Healthy Nuclei (%) [8]: 50%
Population Hoechst High Intensity Objects (%) [8]: 3%
Population Membrane Permeable-Phenotype (%) [8]: 7%
Population Mitotic Cells (%) [8]: 40%
Population Normal (%) [8]: 96%
Population Pyknosed Nuclei (%) [8]: 21%
Population Tubulin-Different-Phenotype (%) [8]: 57%
Total Cell Count [8]: 107
Population Apoptotic (%) [9]: 65%
Population Fragmented Nuclei (%) [9]: 21%
Population Healthy Nuclei (%) [9]: 59%
Population Hoechst High Intensity Objects (%) [9]: 2%
Population Membrane Permeable-Phenotype (%) [9]: 2%
Population Mitochondria Different-Phenotype (%) [9]: 2%
Population Mitotic Cells (%) [9]: 34%
Population Normal (%) [9]: 97%
Population Pyknosed Nuclei (%) [9]: 19%
Population Tubulin-Different-Phenotype (%) [9]: 25%
Total Cell Count [9]: 156
Population Apoptotic (%) [10]: 36%
Population Fragmented Nuclei (%) [10]: 37%
Population Healthy Nuclei (%) [10]: 43%
Population Hoechst High Intensity Objects (%) [10]: 3%
Population Membrane Permeable-Phenotype (%) [10]: 12%
Population Mitochondria Different-Phenotype (%) [10]: 10%
Population Mitotic Cells (%) [10]: 64%
Population Normal (%) [10]: 96%
Population Pyknosed Nuclei (%) [10]: 18%
Population Tubulin-Different-Phenotype (%) [10]: 63%
Total Cell Count [10]: 137
Population Apoptotic (%) [11]: 46%
Population Fragmented Nuclei (%) [11]: 25%
Population Healthy Nuclei (%) [11]: 57%
Population Hoechst High Intensity Objects (%) [11]: 13%
Population Membrane Permeable-Phenotype (%) [11]: 0%
Population Mitochondria Different-Phenotype (%) [11]: 2%
Population Mitotic Cells (%) [11]: 53%
Population Normal (%) [11]: 86%
Population Pyknosed Nuclei (%) [11]: 16%
Population Tubulin-Different-Phenotype (%) [11]: 30%
Total Cell Count [11]: 205
Population Apoptotic (%) [12]: 55%
Population Fragmented Nuclei (%) [12]: 41%
Population Healthy Nuclei (%) [12]: 49%
Population Hoechst High Intensity Objects (%) [12]: 8%
Population Membrane Permeable-Phenotype (%) [12]: 4%
Population Mitochondria Different-Phenotype (%) [12]: 4%
Population Mitotic Cells (%) [12]: 44%
Population Normal (%) [12]: 91%
Population Pyknosed Nuclei (%) [12]: 9%
Population Tubulin-Different-Phenotype (%) [12]: 61%
Total Cell Count [12]: 108
